Reference: ChEMBL document CHEMBL1147575, “Novel inhibitors of fatty acid oxidation as potential metabolic modulators” (Bioorg Med Chem Lett, 2004)

Tests used:
Homo sapiens = species: Homo sapiens; assay: Amount of parent compound remaining after incubation with human liver microsomes for 30 min.; type: functional
Method in brief: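 Human liver microsome (liver S-9) incubation for 30 min; read-out is percent of parent drug remaining.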

Rattus norvegicus [1] = species: Rattus norvegicus; assay: Inhibition of 1-14C]palmitoyl-CoA oxidation in rat heart mitochondria.; type: functional
Method in brief: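 Rat heart mitochondria; substrate 1-14[C]-palmitoyl-CoA, oxidation measured. Tested at 6 concentrations; IC50 from non-linear regression curve fit, mean of n=3. Run only for compounds giving ≥50% inhibition at 100 µM.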

Rattus norvegicus [2] = species: Rattus norvegicus; assay: Inhibition of 1-14C]palmitoyl-CoA oxidation in rat heart mitochondria at 100 uM concentration; type: functional
Method in brief: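 Single-point screen at 100 µM: percent inhibition of 1-14[C]-palmitoyl-CoA oxidation in rat heart mitochondria. 95% confidence limits generally ±15% of the mean.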

[3] = Oral bioavailability in rat after oral administration at 10.5 mg/kg dose; type: ADME, organism-based; conditions: in vivo
Method in brief: (§1)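 Rats dosed orally, single dose per compound (9.7–13 mg/kg). Preliminary PK: oral bioavailability (%F), AUC (ng·hr/mL) and t1/2 (h) derived; values are average of n=3.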

[4] = AUC in rat after oral administration at 10.5 mg/kg dose; type: ADME, organism-based; set-up: dose 10.5 mg/kg, route oral; conditions: plasma; method in brief: as §1
[5] = Half life period in rat after oral administration at 10.5 mg/kg dose; type: ADME, organism-based; set-up: dose 10.5 mg/kg, route oral; conditions: in vivo; method in brief: as §1
[6] = Oral bioavailability in rat after oral administration at 11.2 mg/kg dose; type: ADME, organism-based; conditions: in vivo; method in brief: as §1
[7] = AUC in rat after oral administration at 11.2 mg/kg dose; type: ADME, organism-based; set-up: dose 11.2 mg/kg, route oral; conditions: plasma; method in brief: as §1
[8] = Half life period in rat after oral administration at 11.2 mg/kg dose; type: ADME, organism-based; set-up: dose 11.2 mg/kg, route oral; conditions: in vivo; method in brief: as §1
[9] = Oral bioavailability in rat after oral administration at 13 mg/kg dose; type: ADME, organism-based; conditions: in vivo; method in brief: as §1
[10] = Half life period in rat after oral administration at 13 mg/kg dose; type: ADME, organism-based; set-up: dose 13 mg/kg, route oral; conditions: in vivo; method in brief: as §1
[11] = Area under curve in rat after oral administration at 13 mg/kg dose; type: ADME, organism-based; set-up: dose 13 mg/kg, route oral; conditions: in vivo; method in brief: as §1
[12] = Oral bioavailability in rat after oral administration at 9.7 mg/kg dose; type: ADME, organism-based; conditions: in vivo; method in brief: as §1
[13] = AUC in rat after oral administration at 9.7 mg/kg dose; type: ADME, organism-based; set-up: dose 9.7 mg/kg, route oral; conditions: plasma; method in brief: as §1
[14] = Half life period in rat after oral administration at 9.7 mg/kg dose; type: ADME, organism-based; set-up: dose 9.7 mg/kg, route oral; conditions: in vivo; method in brief: as §1

| SMILES | Remaining (Homo sapiens) [%] | IC50 (Rattus norvegicus [1]) [µM] | inhibition (Rattus norvegicus [2]) [%] | also measured |
| --- | --- | --- | --- | --- |
| Cc1cccc(C)c1NC(=O)CN1CCN(CC(O)COc2ccc3oc(-c4ccc(C(F)(F)F)cc4)nc3c2)CC1 (centres undefined) | 40 | 8 | 89 | – |
| Cc1nc2ccc(OCC(O)CN3CCN(CC(=O)Nc4c(C)cccc4C)CC3)cc2s1 (centres undefined) | – | – | 3 | – |
| Cc1nc2cc(OC[C@H](O)CN3CC4CC3CN4CC(=O)Nc3c(C)cccc3C)ccc2s1 (some centres undefined) | – | – | 40 | – |
| Cc1nc2cc(OC[C@@H](O)CN3CCN(CC(=O)Nc4c(C)cccc4C)C[C@@H]3C)ccc2s1 | < 30 | 5 | – | – |
| Cc1cccc(C)c1NC(=O)CN1CCN(CC(O)COc2ccc3oc(-c4ccccc4)nc3c2)CC1 (centres undefined) | 15 | 23 | 70 | – |
| Cc1cccc(C)c1NC(=O)CN1CCN(CC(O)COc2ccc3ncsc3c2)CC1 (centres undefined) | – | – | 3 | – |
| CCc1nc2cc(OCC(O)CN3CCN(CC(=O)Nc4c(C)cccc4C)CC3)ccc2s1 (centres undefined) | 29 | 13 | 75 | – |
| Cc1nc2cc(OCC(O)CN3CCN(CC(=O)Nc4c(C)cccc4C)CC3(C)C)ccc2s1 (centres undefined) | < 10 | 0.45 | – | – |
| Cc1nc2cc(OCCCN3CCN(CC(=O)Nc4c(C)cccc4C)CC3)ccc2s1 | < 30 | – | 38 | – |
| Cc1nc2cc(OC[C@H](O)CN3CCN(CC(=O)Nc4c(C)cccc4C)CC3)ccc2s1 | < 27 | 4 | – | – |
| Cc1nc2cc(OC[C@H](O)CN3CCN(CC(=O)Nc4c(C)cccc4C)CC3(C)C)ccc2s1 | < 10 | 0.11 | – | bioavailability [3]: 13%; AUC [4]: 265 ng·h/mL; half-life [5]: 4.2 h |
| Cc1nc2cc(OC[C@@H](O)CN3C(C)CN(CC(=O)Nc4c(C)cccc4C)CC3C)ccc2s1 (some centres undefined) | < 30 | 2.5 | – | – |
| Cc1nc2cc(OC[C@H](O)CN3C[C@@H]4C[C@H]3CN4CC(=O)Nc3c(C)cccc3C)ccc2s1 | – | – | 26 | – |
| Cc1cccc(C)c1NC(=O)CN1CCN(CC(O)COc2ccc3oc(-c4cccc(C(F)(F)F)c4)nc3c2)CC1 (centres undefined) | 6 | 13 | 82 | – |
| Cc1nc2cc(OC[C@H](O)CN3C(C)CN(CC(=O)Nc4c(C)cccc4C)CC3C)ccc2s1 (some centres undefined) | 21 | 0.07 | – | bioavailability [6]: 11%; AUC [7]: 128 ng·h/mL; half-life [8]: 3.5 h |
| Cc1nc2cc(OC[C@@H](O)CN3CCN(CC(=O)Nc4c(C)cccc4C)C[C@H]3C)ccc2s1 | < 10 | 10 | – | – |
| CCCc1nc2cc(OCC(O)CN3CCN(CC(=O)Nc4c(C)cccc4C)CC3)ccc2s1 (centres undefined) | 15 | 20 | 70 | – |
| Cc1nc2cc(OC[C@H](O)CN3CCN(CC(=O)Nc4c(C)cccc4C)C[C@H]3C)ccc2s1 | < 10 | 2 | – | – |
| Cc1nc2cc(OCC(O)CN3CCN(CC(=O)Nc4c(C)cccc4C)CC3)ccc2s1 (centres undefined) | 50 | 10 | 88 | bioavailability [9]: 45%; half-life [10]: 3 h; AUC [11]: 1260 ng·h/mL |
| Cc1nc2cc(OC[C@H](O)CN3CC(C)N(CC(=O)Nc4c(C)cccc4C)CC3C)ccc2s1 (some centres undefined) | < 10 | 0.023 | – | – |
| Cc1nc2cc(OC[C@H](O)CN3CCN(CC(=O)Nc4c(C)cccc4C)C[C@@H]3C)ccc2s1 | < 10 | 0.2 | – | bioavailability [12]: 5%; AUC [13]: 278 ng·h/mL; half-life [14]: 6.2 h |
| Cc1nc2cc(OCC(O)CN3CCN(CC(=O)Nc4c(C)cccc4C)CC3)ccc2o1 (centres undefined) | – | – | 34 | – |
| Cc1nc2cc(OC[C@@H](O)CN3CCN(CC(=O)Nc4c(C)cccc4C)CC3)ccc2s1 | 35 | – | 47 | – |
